# Results gathered from unrelated publications.
# Lines come from different studies, so protocols differ.
# Target: Calcium/calmodulin-dependent protein kinase type II subunit alpha (CAMK2A, Homo sapiens, UniProt Q9UQM7)
Compound,test,setting,endpoint,value
CCCS(=O)(=O)Nc1ccc(F)c(C(=O)c2c[nH]c3ncc(-c4ccc(Cl)cc4)cc23)c1F,"enzyme activity, inhibitor",1 µM,inhibition,< 20%
Cn1c2c(c3ccc(Cl)c(Cl)c31)C(C#N)C1(CCN(C(=O)OC(C)(C)C)CC1)NC2=O (racemic),"thermal stability, DSF",10 µM,ΔTm,0 °C
N#Cc1ccc(Nc2ccc3[nH]c(=O)[nH]c3c2)c(Cl)c1,"cell-free assay, competition with immobilised ligand",1 µM,remaining binding,84%
CC(C)(C)c1nc2c(s1)c1nc(N)ncc1c1ccc(NS(=O)(=O)c3c(F)cccc3F)c(F)c12,"enzyme activity, inhibitor, radiometric",1 µM,remaining activity,80%
CN1CC(Oc2cnc(C#N)cc2-c2ccn3nc(NC(=O)C4CC4)cc3c2)C1,"enzyme activity, inhibitor",1 µM,inhibition,6%
O=C1NC(c2ccccn2)Sc2ccccc21 (stereo not shown),"cell-free assay, competition with immobilised ligand",1 µM,remaining binding,100%
Nc1ncnc2occ(-c3ccc(NC(=O)Nc4cc(C(F)(F)F)ccc4F)cc3)c12,"enzyme activity, inhibitor",20 µM,remaining activity,61%
C[S+]([O-])c1ccc(-c2nc(-c3ccncc3)c(-c3ccc(F)cc3)[nH]2)cc1 (stereo not shown),cell-free assay,0.5 µM,remaining signal,101%
CC1(C)NC(=O)c2[nH]c3c(Cl)c(Cl)ccc3c2C1C#N (stereo not shown),"thermal stability, DSF",10 µM,ΔTm,1 °C
Nc1cnc(N2CCc3cc(S(=O)(=O)Nc4c(F)cc(Cl)cc4F)cc(N4CCCC4=O)c32)nc1,"cell-free assay, competition with immobilised ligand",1 µM,remaining binding,92%
Cc1ccc(C(=O)NCc2ccsc2)cc1C#Cc1cn(C(C)C)c2ncnc(N)c12,"enzyme activity, inhibitor",1 µM,activity vs control,113%
CN1CCN(c2cnc3c(C4CCN(C(=O)c5ccc(OC(F)(F)F)cc5N)CC4)ncnc3c2)CC1,"cell-free assay, competition with immobilised ligand",1 µM,remaining binding,69%
Cc1cc(NC(=O)c2cccc3cc(-c4cccc5[nH]nc(N)c45)ccc23)ccc1F,"enzyme activity, inhibitor",0.1 µM,activity vs control,123%
Cc1cc(-n2nc(Cc3cc(F)cc(C(F)(F)F)c3)nc2C)ccc1C(N)=O,"cell-free assay, competition with immobilised ligand",1 µM,remaining binding,99%
Cn1c2c(c3ccc(Cl)c(Cl)c31)C(C#N)C1(CCOCC1)NC2=O (stereo not shown),"thermal stability, DSF",10 µM,ΔTm,0.9 °C
COc1cc2ncnc(Nc3ccc(Oc4ccccc4)c(C)c3C)c2cc1OC,"enzyme activity, inhibitor",1 µM,inhibition,0%
CS(=O)(=O)CCNCc1ccc(-c2ccc3ncnc(Nc4ccc(OCc5cccc(F)c5)c(Cl)c4)c3c2)o1,cell-free assay,0.5 µM,remaining signal,98.6%
O=C1CCc2cc(Nc3cc(OC4CCOCC4)c([N+](=O)[O-])cc3Cl)ccc2N1,"cell-free assay, competition with immobilised ligand",1 µM,remaining binding,85%
C[C@@H]1CCN(C(=O)CC#N)C[C@@H]1N(C)c1ncnc2[nH]ccc12,"cell-free assay, inhibitor",0.5 µM,remaining signal,99.6%
Cn1c2c(Cl)c(Cl)ccc2c2cc[nH]c(=O)c21,"thermal stability, DSF",10 µM,ΔTm,0.4 °C
Cc1c(NC(=O)c2cc(C(N)=O)nc3cc(F)ccc23)c(C(F)(F)F)nn1Cc1ccc(C(C)(C)C)cc1,"cell-free assay, competition with immobilised ligand",1 µM,remaining binding,89%
CSc1nc(C)c(-c2ccnc(Nc3ccc(N4CCOCC4)cc3)c2)[nH]1,"enzyme activity, inhibitor",10 µM,inhibition,-5.7%
N#CCCc1ccc2c(c1)-c1[nH]c3ccc([N+](=O)[O-])cc3c1CC(=O)N2,cell-free assay,0.5 µM,remaining signal,69.1%
CNC(=O)c1ccc(Nc2ncc(C(F)(F)F)c(NCc3nccnc3N(C)S(C)(=O)=O)n2)cc1,"cell-free assay, competition with immobilised ligand",0.1 µM,remaining binding,83%
O=C(Nc1cnn(-c2csc(C(=O)NC3COC3)c2)c1)Nc1ccccc1Cl,"enzyme activity, inhibitor",5 µM,remaining activity,100%
